MC4R ag barr: agonists of human melanocortin 4 receptor (MC4R) beta-arrestin; U2OS MC4R beta-arrestin complementation, luminescence; percent of melanotan II response, DMSO zero; P32245; hit rate 0.98% among 360,000; activation, % at 8.9 µM; AID 540308;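 active means activation above a per-plate cutoff, the mean activation of sample wells on that plate plus 3 SD, cut at about 8% in these data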
Target sequence (P32245 whole entry, looked up): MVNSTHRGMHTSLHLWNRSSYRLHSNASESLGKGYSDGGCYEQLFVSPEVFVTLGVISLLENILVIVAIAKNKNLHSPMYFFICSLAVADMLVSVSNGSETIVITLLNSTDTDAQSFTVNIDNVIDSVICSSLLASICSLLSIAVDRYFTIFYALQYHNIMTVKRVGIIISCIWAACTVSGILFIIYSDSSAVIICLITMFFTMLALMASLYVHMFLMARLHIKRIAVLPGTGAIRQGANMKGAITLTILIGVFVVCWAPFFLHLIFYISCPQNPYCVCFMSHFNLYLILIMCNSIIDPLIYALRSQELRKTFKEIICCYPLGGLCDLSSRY
MC4R antag cAMP: blocks human MC4R cAMP signaling; P32245; AID 540295; MC4R-expressing cells, MTII-stimulated cAMP, LANCE TR-FRET; hit rate 0.48% among 360,000; inhibition, % at 6.5 µM;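 active means inhibition above its plate's cutoff, the mean of tested wells on that plate plus 3 SD, cut at about 29% in these data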;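 further: 0% = Melanotan II alone and 100% = Melanotan II plus saturating MCL0020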
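Assay system: human MC4R-expressing U2OS cells; reagent: Melanotan II stimulation of cells; dosing: 6.5 µM single dose; timing: compound 30 min, challenge 1 h, detection 1 h; signal: TR-FRET cAMP assay; replicates: one well per compound, no replicates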
NTR1 ag: NTR1 (human) agonism. P30989. NTR1-U2OS beta-arrestin-GFP spot imaging, agonist mode. activation, % at 20 µM. hit rate 0.17% among 330,000. AID 493036;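 active means activation at or above 40% of the spot to cytoplasm intensity ratio, with at least 20 cells analyzed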;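 further: 0% = DMSO without peptide and 100% = 100 nM NTR1 peptide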
Rev-erbA mod: modulates human Rev-erb alpha binding to DNA. P20393. Rev-erbα–FITC-DNA binding, fluorescence polarization, 90 min. activity, % at 10 µM. hit rate 0.79% among 370,000;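 active means activity above about 14%, limit read from the data; passing the limit was not always enough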;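 further: 0% = DMSO wells with 35 nM protein and 100% = DMSO wells with 750 nM protein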
PG9 binder: binds the HIV-1 gp120 antibody PG9 | TR-FRET gp120-PG9 antibody binding | inhibition, % at 6.7 µM | AID 624416 | hit rate 0.43% among 360,000; in the data active means inhibition above about 8.5%
Starred values were filed as active, the others as inactive; . = not tested or not shown. Only some compounds are listed: those with a hit (about 2.5% of all), similar ones and a draw of the others.

SMILES	MC4R ag barr	MC4R antag cAMP	NTR1 ag	Rev-erbA mod	PG9 binder
N#Cc1c(C(F)(F)F)cc(-c2ccc(Cl)c(Cl)c2)nc1SCCN1CCOCC1	1	8	14	3	.
COc1ccc(Cn2cc(COC(=O)Nc3ccc(F)cc3)nn2)cc1	.	.	.	-2	.
CSc1ccccc1NC(=O)c1cc(-c2ccc3c(c2)OCO3)on1	12*	-3	-1	13	-1
O=C1C=CC(=O)N1c1ccc2c(c1)Cc1cc(F)ccc1-2	0	32*	.	0	3
CCOc1cc(C(=O)CSc2nnc(CNc3ccc(Cl)cc3)o2)ccc1NC(=O)CC	40*	3	17	.	-1
CCCCC1=CC2=C(c3ccco3)C(=O)C(C)(OC(=O)c3ccc(OC)cc3)C(=O)C2=CN1CC(C)C (stereo unspecified)	1	11	2	1	37*
CC1=CC2C(C(O)CC3(C)C2CC(C)C32OCOC23COCO3)C2(C)C/C(=C\O)C(=O)C=C12 (stereo unspecified)	29*	26	.	-3	-2
Cc1ccc(Nc2nc3c(c(=O)[nH]c(=O)n3C)n2Cc2ccc(F)cc2)cc1	8.9*	14	0	-1	0
COc1cccc(C(=O)COC(=O)c2ccc(NC(=O)c3ccccc3)cc2)c1	8.7*	0	5	-3	-1
Cc1ccc(NC(=O)c2nc(S(=O)(=O)Cc3ccccc3)ncc2Cl)cc1	-4	11	-2	6	0
COC(=O)C1=C(C)N(Cc2ccccc2C(F)(F)F)C(=NCc2ccccc2C(F)(F)F)NC1c1cccc(C(F)(F)F)c1 (stereo unspecified)	.	.	.	1	-1
COc1ccccc1OCCOc1ccc(/C=C2/C(=N)N3OC(C)=CC3=NC2=O)cc1OC	19*	12	0	11	-3
O=C(CSc1ccc(Cl)cc1)Nc1ccc(N2CCN(C(=O)c3ccc(Cl)cc3)CC2)cc1	14*	16	2	2	1
CC1(C)CC2CC(C)(CN2C(=O)c2cc(-c3ccc(O)cc3)on2)C1 (stereo unspecified)	8.9*	-8	8	4	-1
Cc1c(C(=O)Nc2nccs2)oc2ccc(F)cc12	2	7	0	0	1
COC(=O)[C@]12C[C@H](CC(=O)NCCC(C)C)C(=O)N(CCc3ccc(OC)c(OC)c3)C1=C[C@H](C(C)C)O[C@@H]2C1CC1	.	.	.	10	.
CC(C)C(C(=O)NCc1ccccc1)N1CCN(CCN2CCOCC2)CC1 (stereo unspecified)	.	.	.	3	-2
CCn1c2ccccc2c2cc(NC(=O)COC(=O)c3ccc(F)cc3Cl)ccc21	.	.	.	-2	.
CC(C)OP(=O)(O)C(C)NC(=O)OCc1ccccc1 (stereo unspecified)	.	.	.	4	.
Cc1cc2c(cc1C)NC(=O)CC(C(F)(F)C(F)(F)C(F)(F)F)=N2	8.7*	8	3	1	1
COc1cc(/C=C2/C(=N)N3C=CSC3=NC2=O)ccc1OCCCOc1cc(C)ccc1C	31*	9	4	-4	1
Cc1ccc(-c2cc(-c3ccccc3)c(C#N)c(N)n2)o1	-2	3	2	-3	1
C[C@@H]1CN(c2ccc(N3CCN(C(=O)OC(C)(C)C)C[C@@H]3C)cc2C#N)CCN1Cc1ccccc1	.	.	.	-1	-1
Cc1ccc(S(=O)(=O)N(C)[C@H]2C[C@H]3c4[nH]c5c(-c6ccccc6)cccc5c4CCN3C(=O)[C@H]2[C@H](C)O)cc1	.	.	.	-6	-1
COc1ccc2ccccc2c1-c1sc(Nc2ccccc2)n[n+]1-c1ccc(F)cc1	12*	-4	12	5	1
SMILES	MC4R ag barr	MC4R antag cAMP	NTR1 ag	Rev-erbA mod	PG9 binder
NC(=O)c1ccc(NC(=O)COC(=O)c2n[nH]c3ccccc23)cc1	1	6	-3	-5	-2
COc1cc2nc(NC(=O)c3ccccc3)sc(=O)c2cc1OC	1	-4	2	-1	25*
N#Cc1cccc(OC[C@@H](O)CN2CCC(C(O)(c3ccccc3)c3ccccc3)CC2)c1	.	.	.	1	.
COc1cccc(C2CC(c3ccc(Cl)cc3Cl)Nc3nc(N)nn32)c1 (stereo unspecified)	9.2*	11	1	4	-2
Cc1nn(C(=O)CNS(=O)(=O)c2ccccc2)c(C)c1Sc1ccc(Cl)cc1	8.9*	9	3	6	-2
CN(C)c1ccc(C=c2c3ccccc3n3c2c2ccccc2[n+]3C)cc1	14*	4	.	-34	-32
COc1ccc2c(c1)[nH]c1c(N3CCN(Cc4ccc5c(c4)OCO5)CC3)ncnc12	-1	6	43*	0	2
[O-][n+]1onc2c1CCc1c-2nn(-c2ccccc2Cl)[n+]1[O-]	5	37*	2	-4	-1
COC(=O)C1=C(C)N(Cc2ccc(C(F)(F)F)cc2)C(=NCc2ccccc2C(F)(F)F)NC1c1cccc(Cl)c1 (stereo unspecified)	.	.	.	4	1
COc1ccc(-c2n[nH]c(C)c2-c2ccc(Cl)cc2)c(O)c1	9.1*	-4	14	4	-1
COC(=O)[C@]12CCCCC=C1N(Cc1ccc(OC)cc1)C(=O)[C@@H]2CC(=O)N1CCCC1	.	.	.	2	.
CN1CCN(C2=C(Cl)C(=O)N(c3ccc(Cl)cc3)C2=O)CC1	4	-2	2	.	.
C=CCCC(=O)N1C[C@H]2CCN(C)[C@H]2C[C@H]1c1ccccc1Br	.	.	.	3	-2
Cc1cc(NC(=O)CSc2nc(CCC3CCCC3)nc3ccccc23)no1	5	12	4	3	2
CSCC[C@H](N)C(=O)O	.	.	.	-5	.
O=C(CSc1nc2ccccc2nc1SCC(=O)N1CCCCC1)N1CCCCC1	1	18	2	5	22*
O=C(CSc1nnc(CNC(=O)c2cccs2)o1)Nc1ccccc1	1	-7	-1	2	-1
COC(=O)c1cc2c(c3c4cc(F)ccc4n(S(=O)(=O)c4ccccc4)c13)C(=O)N(Cc1ccccc1)C2	.	.	.	3	0
COc1ccc(C(=O)Oc2ccc3oc(=O)sc3c2)cc1	13*	-5	3	3	0
O=C(NCc1ccco1)C1CCCN(S(=O)(=O)c2cccs2)C1 (stereo unspecified)	.	.	.	-1	.
CCOC(=O)c1c(C)oc2c(F)c(F)c(F)c(F)c2c1=O	0	33*	21	-6	1
CON(c1nc(Cl)nc(N(C)C)n1)S(=O)(=O)c1ccccc1Cl	-2	7	0	10	0
S=C(Nc1ccc(Cl)cc1)c1nc2ccccc2s1	8.6*	-3	0	-2	-2
NC(=O)c1nsc(C(=O)N(c2cccc(F)c2)C(C(=O)NC2CCCC2)c2ccco2)c1N (stereo unspecified)	8.9*	-2	0	1	1
Fc1ccc(-c2cc(-c3nnc4sc(-c5cccs5)nn34)[nH]n2)cc1	.	.	.	-11	.
CCCc1c(NC(=O)Nc2ccc(Cl)cc2Cl)cnn1-c1ccccc1	9.2*	9	2	-3	-2
CC(=C\C=O)/C(C)=C/CC[C@@H]1O[C@@H]2C[C@@H]3O[C@](C)(C[C@H]4C[C@H](O)[C@@H]5O[C@@H]6C[C@H](O)[C@@H](C)O[C@@]6(C)CC[C@H]5O4)[C@@H](O)CC[C@@]3(C)O[C@H]2[C@@H](O)[C@@H]1C	.	.	.	1	.

Assay outcomes: PubChem, several laboratories
